# High-throughput results as filed in PubChem BioAssay.
# A selection: hits, their analogues and other compounds. The true share with any hit is near 3.8%.
# hERG protect: hERG (human) protection from proarrhythmic block; Q12809; activation (rescue from dofetilide block), less the hit threshold, % at 10 µM; actives 0.51% (n = 310,000); AID 1511; CHO-hERG, FluxOR thallium flux, dofetilide IC70 present;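 active = activation above the mean of controls blocked by dofetilide plus 5 SD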;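 note: thallium influx through hERG after potassium depolarization seen as dye fluorescence rise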
# KCNK3 inh: human KCNK3 channel inhibition, primary screen | O14649 | CHO-KCNK3 thallium flux, FluxOR fluorescence; active compounds read low | B-score at 10 µM | actives 0.84% (n = 340,000) | AID 602410;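 active = B-score under library mean minus 4 SD, starting fluorescence ratio at most library mean plus 5 SD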;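 note: more negative B-score means stronger inhibition of thallium flux through KCNK3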
# KCNQ1 block: inhibitors of human KCNQ1 potassium channel; actives 1.3% (n = 310,000); CHO-K1 KCNQ1, FluxOR thallium flux fluorescence; active compounds read high; P51787; AID 2642; B-score at 10 µM;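 active = compounds whose thallium flux B-score, printed positive for inhibition, exceeds three library SD while starting fluorescence stays within three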;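 note: channel opened by potassium depolarization with thallium stimulus after 20 min compound exposure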
# KCNK9 inh: inhibitors of human KCNK9 two-pore domain potassium channel; B-score at 10 µM; Q9NPC2; actives 1.2% (n = 310,000); HEK293 KCNK9, FluxOR thallium flux fluorescence; active compounds read low;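 active = ratio B-score over 3 SD below the library mean, with starting fluorescence within 5 SD of its mean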;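 note: negative B-score means less thallium flux so channel inhibition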
# KCNQ1 act: human KCNQ1 channel potentiation or activation; P51787; CHO-K1 KCNQ1, thallium flux FluxOR fluorescence; active compounds read high; B-score at 10 µM; actives 0.35% (n = 310,000);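 active = fluorescence ratio B-score, a plate-corrected score, at least three library SD, with initial intensity B-score within 5 SD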
#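 Schedule – 37 °C overnight plating, 90-min dark dye load, 20-min compound pretreatment · System – stable KCNQ1 CHO-K1 line · Probe or stimulus – thallium- and potassium-containing depolarizing buffer · Measured by – kinetic FluxOR fluorescence, 10 s baseline plus 110 s post-stimulus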
# Kir21 inh: blocks the mouse Kir2.1 inward-rectifier potassium channel; P35561; HEK293-Kir2.1, FluxOR thallium flux fluorescence; active compounds read low; B-score at 10 µM; actives 0.85% (n = 310,000);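 active = fluorescence ratio B-score at or below minus 3 SD of library scores, with starting-brightness B-score within 2 SD, cut at about -4.2 in these data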;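 note: channel flux triggered by added potassium and thallium sulfate stimulus; B-score of peak minus minimum fluorescence over baseline after thallium stimulus; more negative B-score means stronger Kir2.1 block with less thallium influx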
# KCNK9 inh conf: confirmation of human KCNK9 potassium channel inhibitors; shares compounds with KCNK9 inh; HEK293 KCNK9 cells, FluxOR thallium flux fluorescence; inhibition, % at 10 µM; actives 43% (n = 4,900); AID 492992;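 active = thallium signal inhibited by more than 5 SD of the compound-free buffer control wells, on both duplicate plates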;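 note: 0% = assay buffer control wells without compound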
# Kir2-1 spec: tests whether KCNK9 modulators also affect mouse Kir2.1; Kir2.1 cells, FluxOR thallium flux fluorescence; actives 4% (n = 4,900); shares compounds with KCNK9 inh; inhibition, % at 10 µM;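 active = thallium signal drop more than 5 SD beyond the mean of the no-compound control wells, seen in both duplicate plates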;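 note: signal is fluorescence rise after thallium addition divided by baseline fluorescence; plate controls were assay buffer only for no effect and full block by chlorpromazine control for full effect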
# HEK293 Tl ctr: second check of KCNK9 modulator effects in non-induced HEK293 cells. shares compounds with KCNK9 inh. FluxOR thallium flux. inhibition, % at 10 µM. actives 40% (n = 4,900);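 active = thallium signal drop beyond 5 SD of the untreated control mean, on both duplicate plates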;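 note: plate controls were buffer only IC0 wells for no effect and SID17386958 at its maximal inhibitory level for full effect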
# The depositor's hits bear a star; i = inactive; / = not tested or not shown.
SMILES,hERG protect,KCNK3 inh,KCNQ1 block,KCNK9 inh,KCNQ1 act,Kir21 inh,KCNK9 inh conf,Kir2-1 spec,HEK293 Tl ctr
Fc1ccc(CSc2nnc3ccc(-c4ccncc4)nn23)cc1,-12.6,i,i,i,i,-0.22,/,/,/
CN1N=C(c2ccc(Cl)cc2)CC(c2ccc(Cl)cc2)C1=O (centres undefined),-7.4,i,i,-10.7*,i,1.53,38.5%*,i,40.0%*
CCOc1ccccc1C(=O)Nc1ccc(C(=O)c2ccccc2)cc1,-10.1,i,i,-12.6*,i,0.26,75.5%*,i,31.5%*
O=C(Nc1ccccc1)Nc1ccc(-n2ccc(C(F)(F)F)n2)cc1,-18.7,i,6*,-9.03*,i,-0.18,48.0%*,i,i
COc1ccccc1N1CCN(C2CCCN(S(=O)(=O)c3ccc(C)cc3)C2)CC1 (centres undefined),-13.1,i,i,i,i,1.04,/,/,/
O=C1CC(c2ccc(O)c(O)c2)Oc2c1ccc(O)c2O (centres undefined),/,i,/,/,/,/,/,/,/
Nc1nc(SCc2ccccc2)c2ncn(C3CCCCC3)c2n1,/,i,/,/,/,/,/,/,/
Cc1cc(NC(=O)COc2ccccc2C(N)=O)no1,/,i,/,/,/,/,/,/,/
CCOC(=O)c1cc2occc2n1Cc1ccc(F)cc1,-7.8,i,i,-8.28*,i,0.62,i,i,30.0%*
COc1ccc(NC(=O)c2cc(-c3cccnc3)nc3c(C)c(C)ccc23)c(OC)c1,-17.6,i,i,i,i,0.18,i,i,i
COc1ccc(NC(=S)Nc2ccc(C)c(Cl)c2)cc1OC,-8.4,i,i,i,i,-3.42,/,/,/
CCCn1c(SCC(=O)N2CCc3ccccc3C2)nc(O)cc1=O,/,i,/,/,/,/,/,/,/
CSc1ccc(CN(C)CC(=O)Nc2ccc(C)cc2Br)cc1,-6.5,i,i,i,i,1.02,i,i,i
COCCN(C(=O)c1oc2ccccc2c1COC)c1c(N)n(CC(C)C)c(=O)[nH]c1=O,/,i,/,/,/,/,/,/,/
CCc1cc(=O)oc2c(C)c(OCC(=O)N3CCCc4ccccc43)ccc12,-3.1,i,i,i,i,-0.78,/,/,/
CCCCC(=O)Nc1cccc(NC(=O)c2ccc(Br)o2)c1,-17.9,i,i,-8.53*,i,-0.81,43.0%*,i,i
CCN(CC)S(=O)(=O)c1ccc(N2CCOCC2)c(NC(=O)c2ccc3c(c2)OCCO3)c1,-13.2,i,i,i,i,0.16,/,/,/
O=C(NCc1ccccc1)c1onc(CSc2ccc(F)cc2)c1C(=O)NCc1ccccc1,-4.9,i,i,i,i,-0.45,i,i,i
Cc1ccccc1CN1CCN(c2nc3ccccc3s2)CC1,-1.2,i,i,i,i,-1.66,i,i,34.0%*
O=C(/C(=N\O)n1cncn1)c1ccc(Cl)cc1Cl,-13.3,i,i,i,i,-0.37,/,/,/
COc1ccc(OC)c(C(C[N+](=O)[O-])c2c(C)cc3ccccn23)c1 (centres undefined),-10.3,i,i,-17.3*,i,0.24,58.0%*,i,28.5%*
Cc1ccc(C(=O)C(C)OC(=O)CN2C(=O)NC3(CCCC3)C2=O)cc1 (centres undefined),-14.0,i,i,i,i,0.27,/,/,/
